From ChEMBL document CHEMBL1687709 (Antimicrob Agents Chemother, 2008)

Assays:
Type in all cases: ADME, organism-based
[1] = Cmax in HIV-infected patient at 480 mg/m2, po administered every 12 hrs for 6 weeks co-administered with 120 mg/m2 of ritonavir and saquinavir; set-up: route oral; conditions: human, in vivo
Procedure, shortened: (§1)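 Step 2 SQV 750 mg/m2 q12h was added by week 4 when LPV IQ was <15. A second 12-h intensive PK study ran after 2 weeks of SQV plus LPV/r (week 6), with plasma predose and at 1, 2, 3, 6 and 12 h. HPLC-UV at 212 nm (LPV 0.100–40, SQV 0.050–20 μg/ml). Noncompartmental AUC, Cmax, Tmax and C12h.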

[2] = AUC in HIV-infected patient at 480 mg/m2, po administered every 12 hrs for 6 weeks co-administered with 120 mg/m2 of ritonavir and saquinavir; conditions: human, plasma; procedure, shortened: as §1
[3] = Tmax in HIV-infected patient at 480 mg/m2, po administered every 12 hrs for 6 weeks co-administered with 120 mg/m2 of ritonavir and saquinavir; conditions: human, in vivo; procedure, shortened: as §1
[4] = Plasma concentration in HIV-infected patient at 480 mg/m2, po administered every 12 hrs for 6 weeks co-administered with 120 mg/m2 of ritonavir and saquinavir measured 12 hrs after last dose; conditions: human; procedure, shortened: as §1
[5] = Tmax in HIV-infected patient at 400 mg/m2, po administered every 12 hrs for 2 weeks co-administered with 120 mg/m2 of ritonavir; conditions: human, in vivo, in the assay text read “100 mg/m2 of ritonavir” for “120 mg/m2 of ritonavir”
Procedure, shortened: (§2)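 Treatment-experienced HIV-infected children and adolescents. Without NNRTI: LPV/r 400/100 mg/m2 q12h. With NNRTI: 480/120 mg/m2 q12h. Given as gel capsule or liquid. After 2 weeks, a 12-h intensive PK study followed an observed dose, no standardized meal. Plasma (EDTA) was drawn predose and at 1, 2, 3, 6 and 12 h. LPV was measured by HPLC-UV at 212 nm (range 0.100–40 μg/ml). Noncompartmental AUC, Cmax, Tmax, C12h and CL/F.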

[6] = AUC in HIV-infected patient at 400 mg/m2, po administered every 12 hrs for 2 weeks co-administered with 120 mg/m2 of ritonavir; conditions: human, plasma, in the assay text read “100 mg/m2 of ritonavir” for “120 mg/m2 of ritonavir”; procedure, shortened: as §2
[7] = Clearance in HIV-infected patient at 400 mg/m2, po administered every 12 hrs for 2 weeks co-administered with 120 mg/m2 of ritonavir; conditions: human, in vivo, in the assay text read “100 mg/m2 of ritonavir” for “120 mg/m2 of ritonavir”; procedure, shortened: as §2
[8] = Cmax in HIV-infected patient at 400 mg/m2, po administered every 12 hrs for 2 weeks co-administered with 120 mg/m2 of ritonavir; set-up: route oral; conditions: human, in vivo, in the assay text read “100 mg/m2 of ritonavir” for “120 mg/m2 of ritonavir”; procedure, shortened: as §2
[9] = Plasma concentration in HIV-infected patient at 400 mg/m2, po administered every 12 hrs for 2 weeks co-administered with 120 mg/m2 of ritonavir measured 12 hrs after last dose; conditions: human, in the assay text read “100 mg/m2 of ritonavir” for “120 mg/m2 of ritonavir”; procedure, shortened: as §2

Cmax [1]	AUC [2]	Tmax [3]	concentration at 12 h [4]	Tmax [5]	AUC [6]	CL/F [7]	Cmax [8]	concentration at 12 h [9]	SMILES
3600 ng/mL	33700 ng·h/mL	3 h	1820 ng/mL	–	–	–	–	–	CC(C)(C)NC(=O)[C@@H]1C[C@@H]2CCCC[C@@H]2CN1C[C@@H](O)[C@H](Cc1ccccc1)NC(=O)[C@H](CC(N)=O)NC(=O)c1ccc2ccccc2n1
–	–	–	–	3 h	157000 ng·h/mL	43 mL/min	17200 ng/mL	8800 ng/mL	Cc1cccc(C)c1OCC(=O)N[C@@H](Cc1ccccc1)[C@@H](O)C[C@H](Cc1ccccc1)NC(=O)[C@H](C(C)C)N1CCCNC1=O [LOPINAVIR]
